How the values were obtained:
Format in all cases: functional
NCI-H226 = assay: Cytotoxicity against human NCI-H226 cells assessed as growth inhibition after 48 hrs by SRB assay; details: NCI-H226, 48 h
Outline: (§1)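 NCI 60-cell panel; compounds passing a single-dose screen (10−5 M, 48 h) were tested at five 10-fold dilutions (10−4 to 10−8 M) with 48 h drug exposure. GI50 is the molar concentration giving 50% reduction in net cell growth relative to cell numbers on day 0.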

MDA-MB-435 = assay: Cytotoxicity against human MDA-MB-435 cells assessed as growth inhibition after 48 hrs by SRB assay; details: MDA-MB-435, 48 h; outline: as §1
RPMI-8226 = assay: Cytotoxicity against human RPMI8226 cells assessed as growth inhibition after 48 hrs by SRB assay; details: RPMI-8226, 48 h; outline: as §1
[1] = Cytotoxicity against human HCT116 cells assessed as growth inhibition after 48 hrs by SRB assay; details: HCT-116, 48 h; outline: as §1
KM12 = assay: Cytotoxicity against human KM12 cells assessed as growth inhibition after 48 hrs by SRB assay; details: KM12, 48 h; outline: as §1
[2] = Cytotoxicity against human OVCAR8 cells assessed as growth inhibition after 48 hrs by SRB assay; details: OVCAR-8, 48 h; outline: as §1
CAKI-1 = assay: Cytotoxicity against human Caki1 cells assessed as growth inhibition after 48 hrs by SRB assay; details: CAKI-1, 48 h; outline: as §1
SF-539 = assay: Cytotoxicity against human SF539 cells assessed as growth inhibition after 48 hrs by SRB assay; details: SF-539, 48 h; outline: as §1
MOLT-4 = assay: Cytotoxicity against human MOLT4 cells assessed as growth inhibition after 48 hrs by SRB assay; details: MOLT-4, 48 h; outline: as §1
MCF7 = assay: Cytotoxicity against human MCF7 cells assessed as growth inhibition after 48 hrs by SRB assay; details: MCF7, 48 h; outline: as §1
[3] = Cytotoxicity against human HCT15 cells assessed as growth inhibition after 48 hrs by SRB assay; details: HCT-15, 48 h; outline: as §1
A498 = assay: Cytotoxicity against human A498 cells assessed as growth inhibition after 48 hrs by SRB assay; details: A498, 48 h; outline: as §1
NCI-H23 = assay: Cytotoxicity against human NCI-H23 cells assessed as growth inhibition after 48 hrs by SRB assay; details: NCI-H23, 48 h; outline: as §1
[4] = Cytotoxicity against human UACC62 cells assessed as growth inhibition after 48 hrs by SRB assay; details: UACC-62, 48 h
SN12C = assay: Cytotoxicity against human SN12C cells assessed as growth inhibition after 48 hrs by SRB assay; outline: as §1
HT-29 = assay: Cytotoxicity against human HT-29 cells assessed as growth inhibition after 48 hrs by SRB assay; details: HT-29, 48 h; outline: as §1
[5] = Cytotoxicity against human OVCAR5 cells assessed as growth inhibition after 48 hrs by SRB assay; details: OVCAR-5, 48 h; outline: as §1
[6] = Cytotoxicity against human OVCAR4 cells assessed as growth inhibition after 48 hrs by SRB assay; details: OVCAR-4, 48 h; outline: as §1
[7] = Cytotoxicity against human UO31 cells assessed as growth inhibition after 48 hrs by SRB assay; details: UO-31, 48 h
IGROV-1 = assay: Cytotoxicity against human IGROV1 cells assessed as growth inhibition after 48 hrs by SRB assay; details: IGROV-1, 48 h; outline: as §1
SK-MEL-5 = assay: Cytotoxicity against human SK-MEL-5 cells assessed as growth inhibition after 48 hrs by SRB assay; details: SK-MEL-5, 48 h; outline: as §1
MDA-MB-231 = assay: Cytotoxicity against human MDA-MB-231 cells assessed as growth inhibition after 48 hrs by SRB assay; details: MDA-MB-231, 48 h; outline: as §1
[8] = Cytotoxicity against human NCI-ADR-RES cells assessed as growth inhibition after 48 hrs by SRB assay; outline: as §1
TK-10 = assay: Cytotoxicity against human TK10 cells assessed as growth inhibition after 48 hrs by SRB assay; details: TK-10, 48 h
HL-60(TB) = assay: Cytotoxicity against human HL-60(TB) cells assessed as growth inhibition after 48 hrs by SRB assay; details: HL-60, 48 h
Outline: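 NCI 60-cell panel, leukemia subpanel. Five-dose screen at 10-fold dilutions from 10−4 to 10−8 M with 48 h drug exposure. GI50 is the molar concentration giving 50% reduction in net cell growth compared with cell numbers on day 0.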

U-251 = assay: Cytotoxicity against human U251 cells assessed as growth inhibition after 48 hrs by SRB assay; details: U-251, 48 h
SK-OV-3 = assay: Cytotoxicity against human SKOV3 cells assessed as growth inhibition after 48 hrs by SRB assay; details: SK-OV-3, 48 h; outline: as §1
[9] = Cytotoxicity against human OVCAR3 cells assessed as growth inhibition after 48 hrs by SRB assay; details: OVCAR-3, 48 h; outline: as §1
DU-145 = assay: Cytotoxicity against human DU145 cells assessed as growth inhibition after 48 hrs by SRB assay; details: DU-145, 48 h; outline: as §1
786-0 = assay: Cytotoxicity against human 786-0 cells assessed as growth inhibition after 48 hrs by SRB assay; details: 786-0, 48 h; outline: as §1
SW-620 = assay: Cytotoxicity against human SW620 cells assessed as growth inhibition after 48 hrs by SRB assay; details: SW-620, 48 h
RXF 393 = assay: Cytotoxicity against human RXF393 cells assessed as growth inhibition after 48 hrs by SRB assay; details: RXF 393, 48 h; outline: as §1
NCI-H460 = assay: Cytotoxicity against human NCI-H460 cells assessed as growth inhibition after 48 hrs by SRB assay; details: NCI-H460, 48 h; outline: as §1
HCC 2998 = assay: Cytotoxicity against human HCC2998 cells assessed as growth inhibition after 48 hrs by SRB assay; details: HCC 2998, 48 h; outline: as §1
[10] = Cytotoxicity against human PC3 cells assessed as growth inhibition after 48 hrs by SRB assay; details: PC-3, 48 h; outline: as §1
LOX IMVI = assay: Cytotoxicity against human LOXIMVI cells assessed as growth inhibition after 48 hrs by SRB assay; outline: as §1
SNB-19 = assay: Cytotoxicity against human SNB19 cells assessed as growth inhibition after 48 hrs by SRB assay; details: SNB-19, 48 h; outline: as §1
BT-549 = assay: Cytotoxicity against human BT549 cells assessed as growth inhibition after 48 hrs by SRB assay; details: BT-549, 48 h; outline: as §1
SF-295 = assay: Cytotoxicity against human SF295 cells assessed as growth inhibition after 48 hrs by SRB assay; details: SF-295, 48 h; outline: as §1
M14 = assay: Cytotoxicity against human M14 cells assessed as growth inhibition after 48 hrs by SRB assay; details: M14, 48 h; outline: as §1
SNB-75 = assay: Cytotoxicity against human SNB75 cells assessed as growth inhibition after 48 hrs by SRB assay; details: SNB-75, 48 h
COLO 205 = assay: Cytotoxicity against human COLO205 cells assessed as growth inhibition after 48 hrs by SRB assay; details: COLO 205, 48 h; outline: as §1
SF-268 = assay: Cytotoxicity against human SF268 cells assessed as growth inhibition after 48 hrs by SRB assay; details: SF-268, 48 h; outline: as §1

SMILES: COc1cc(/C(C#N)=C/c2coc3ccccc23)cc(OC)c1OC
- GI50 (NCI-H226): 6200 nM
- GI50 (MDA-MB-435): 278 nM
- GI50 (RPMI-8226): 2470 nM
- GI50 [1]: 517 nM
- GI50 (KM12): 586 nM
- GI50 [2]: 2900 nM
- GI50 (CAKI-1): 650 nM
- GI50 (SF-539): 442 nM
- GI50 (MOLT-4): 3820 nM
- GI50 (MCF7): 376 nM
- GI50 [3]: 492 nM
- GI50 (A498): 458 nM
- GI50 (NCI-H23): 4580 nM
- GI50 [4]: 519 nM
- GI50 (SN12C): 2170 nM
- GI50 (HT-29): 394 nM
- GI50 [5]: 3330 nM
- GI50 [6]: 2610 nM
- GI50 [7]: 2890 nM
- GI50 (IGROV-1): 3060 nM
- GI50 (SK-MEL-5): 336 nM
- GI50 (MDA-MB-231): 1710 nM
- GI50 [8]: 382 nM
- GI50 (TK-10): 2100 nM
- GI50 (HL-60(TB)): 1030 nM
- GI50 (U-251): 605 nM
- GI50 (SK-OV-3): 1710 nM
- GI50 [9]: 277 nM
- GI50 (DU-145): 1880 nM
- GI50 (786-0): 6110 nM
- GI50 (SW-620): 504 nM
- GI50 (RXF 393): 496 nM
- GI50 (NCI-H460): 839 nM
- GI50 (HCC 2998): 4130 nM
- GI50 [10]: 1840 nM
- GI50 (LOX IMVI): 993 nM
- GI50 (SNB-19): 3630 nM
- GI50 (BT-549): 927 nM
- GI50 (SF-295): 446 nM
- GI50 (M14): 667 nM
- GI50 (SNB-75): 769 nM
- GI50 (COLO 205): 449 nM
- GI50 (SF-268): 4790 nM

Source: ChEMBL document CHEMBL3407388, “Synthesis, anticancer activity and molecular docking studies on a series of heterocyclic trans-cyanocombretastatin analogues as antitubulin agents” (2015)
